Compound activity as filed in PubChem.
HSF1 inhib = HSF1 inhibition; NIH3T3-HGL HSE-luciferase, MG132-induced, luminescence 8 h; active compounds read low; activity change, negative = inhibition, % at 7.5 µM (by protocol); hit rate 0.77% among 300,000;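 active = more than half of replicate wells show activity change below -50%, luminescence cut by over half; inconclusive = some wells, but at most half, below -50%; inactive = no replicate well below -50%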;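 note: luciferase reports HSF-1 transcriptional activity via heat shock element; 0% = median of DMSO wells and -100% = zero luminescence signal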
CHT inh = human CHT choline transport inhibition. B-score at 10 µM. CHT-expressing cells, membrane potential dye, choline response; active compounds read low. hit rate 0.86% among 310,000. Q9GZV3;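 active = B-score over 3 SD under the library average, and starting fluorescence ratio not unusually high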;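 note: choline stimulus applied at its EC90 after an EC20 pre-addition; B-score computed on integrated fluorescence ratio after choline addition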
Target sequence (Q9GZV3 whole entry, looked up): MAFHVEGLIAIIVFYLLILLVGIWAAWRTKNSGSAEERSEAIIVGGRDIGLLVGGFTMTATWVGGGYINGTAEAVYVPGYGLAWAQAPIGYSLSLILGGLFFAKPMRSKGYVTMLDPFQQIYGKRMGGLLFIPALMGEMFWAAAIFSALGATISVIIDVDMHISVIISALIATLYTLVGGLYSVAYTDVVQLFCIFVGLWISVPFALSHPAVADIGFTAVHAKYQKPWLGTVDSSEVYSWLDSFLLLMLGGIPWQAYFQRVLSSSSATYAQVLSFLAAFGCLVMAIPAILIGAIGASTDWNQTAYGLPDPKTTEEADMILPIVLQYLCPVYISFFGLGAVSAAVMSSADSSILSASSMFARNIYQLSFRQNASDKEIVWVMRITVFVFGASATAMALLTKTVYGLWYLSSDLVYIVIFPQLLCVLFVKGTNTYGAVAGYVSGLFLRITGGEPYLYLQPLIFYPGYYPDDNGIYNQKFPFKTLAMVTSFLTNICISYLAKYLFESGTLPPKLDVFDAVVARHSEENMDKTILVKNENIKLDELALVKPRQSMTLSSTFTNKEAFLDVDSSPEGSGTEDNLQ
PHOSPHO1 inh = PHOSPHO1 (human) inhibition; recombinant PHOSPHO1, absorbance phosphatase assay; inhibition, % at 13.3 µM; hit rate 1.1% among 290,000; AID 1565; in the data active = inhibition above about 60%
CHT PAM = allosterically activates the human high affinity choline transporter; Q9GZV3; CHT-expressing cells, membrane potential dye, choline EC20; active compounds read high; LV-AA mutant CHT in HEK293 cells; B-score at 10 µM; hit rate 0.49% among 310,000; AID 488977;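 active = initial fluorescence not abnormally high and integrated response B-score, plate-corrected, over 3 SD above library mean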
Hep lipid drop = modulators of hepatic lipid droplet formation; AML12 mouse hepatocytes, oleate lipid droplets, BODIPY imaging; inhibition, % at 6.5 µM; hit rate 0.4% among 240,000; AID 1656;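 active = lipid droplet intensity inhibited by at least 50%, with more than 500 cells counted; inconclusive = wells with under 300 cells, treated as cytotoxic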
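Test system: AML12 hepatocytes (mouse); reagent: oleate loading, 100 µM; dosing: one dose, 6.5 µM compound; incubation: overnight exposure; signal: fluorescence imaging, 20x objective, two fields per well; read-out basis: % inhibition of corrected integrated BODIPY droplet signal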
HSF-1 act = increases HSF-1 driven luciferase reporter signal. hit rate 1.7% among 300,000. NIH3T3-HGL HSF-1 luciferase reporter, MG132, 8 h; 100% = twice DMSO control signal. activation, % at 9 µM;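 active = mean replicate activation of at least 50% with a set share of replicates each reaching 50%; inconclusive = only one of those two conditions met; inactive = mean below 50% and too few replicates reaching it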;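 note: 0% = median of the neutral control wells and 100% = twice that signal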
CHT act confirm = human CHT activation, confirmatory screen. activation, % at 10 µM. shares compounds with CHT PAM. AID 504833. CHT-expressing cells, membrane potential dye fluorescence (FDSS); % of choline EC20–EC90 response window; HEK293 expressing CHT LV-AA mutant; choline added at its EC20. hit rate 91% among 2,500;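 active = primary screen active, with duplicate mean activation above negative control mean plus 3 SD, cut at about 11% in these data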
HEK293 MP dye = counter-screen for CHT activators: effect in parental HEK293 cells; hit rate 62% among 2,500; AID 623908; ratio readout change at 10 µM, hits read low; shares compounds with CHT PAM; membrane potential dye fluorescence (FDSS); measured after EC20 choline addition;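 active = duplicate-averaged ratio beyond 3 SD from buffer wells, up or down, though filed actives are nearly all decreases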
The depositor's hits bear a star; i = inactive; ? = inconclusive; / = no result given. Most compounds without a hit are left out; they make up all but 4.9% or so of the library.

SMILES	HSF1 inhib	CHT inh	PHOSPHO1 inh	CHT PAM	Hep lipid drop	HSF-1 act	CHT act confirm	HEK293 MP dye
O=c1cc(CN2CCN(CCO)CC2)c2cc3c(cc2o1)CCC3	-0.2	i	-4.2	i	/	2.2	45.5*	-43.7*
CC(C)=CCc1cc(-c2oc3cc(O)cc(O)c3c(=O)c2O)ccc1O	1.7	i	/	i	/	-11.6	/	/
O=C(/C=C/c1ccc([N+](=O)[O-])s1)N1CCN(c2ccccc2)CC1	32.7	i	22.2	i	-26.6	37.6	/	/
COc1cc(OC)cc(C(=O)N2CCC(C(=O)N3CCOCC3)CC2)c1	-3.0	i	40.5	i	-3.2	-14.2	/	/
Cc1cccn2c(=O)c3cc(C(=O)NC4CCCC4)c(=N)n(CCc4ccccc4)c3nc12	-9.5	i	46.2	i	8.8	0.6	9.7	-28.5*
CC1CN(C2=Nc3cccc4cccc2c34)CC(C)O1 (configuration not stated)	-2.7	i	10.8	i	13.0	9.1	57.6*	-56.4*
COc1ccc(C(CCNCc2ccc(N(C)C)cc2)c2ccccc2)cc1 (configuration not stated)	2.6	i	28.4	7.02*	-2.9	16.4	9.5	i
COc1ccccc1CNC(=O)COc1cc2c(c3oc(=O)cc(C)c13)CCC(C)(C)O2	-2.0	i	28.6	i	-12.8	-9.6	24.2*	i
Cc1cc(C(N)=O)c2ccccc2n1	0.4	i	-17.7	i	/	-6.3	/	/
COC(=O)c1ccc2c(=O)n(CCN3CCOCC3)c(=S)[nH]c2c1	-5.5	i	17.4	i	4.2	-16.2	/	/
CC(C)[C@H](NC(=O)[C@@H]1Cc2ccccc2CN1)C(=O)Nc1ccc2c(c1)OCCO2	-30.9	i	27.9	i	1.9	-47.4	/	/
CCNC(=S)NNC(=O)c1csc2ccccc12	4.7	i	-130.5	i	/	9.7	/	/
CCCCCC(=O)Nc1cccc(C2=NOC3(C2)C[C@H](C(N)=O)N(C(=O)[C@H]2CCC(=O)N2)C3)c1 (some centres not stated)	-3.0	i	13.3	i	4.9	-10.3	/	/
CCC1=C(OC(=O)N(CC)CC)N2C(=O)OC(=NCC3CC3)[C@]2(Cc2ccccc2)[C@H]2C1=CC[C@H]1C(=O)N(C)C(=O)[C@H]12	3.6	i	30.9	7.16*	-4.5	10.5	39.8*	i
Cc1ccc(-c2ccc(SCC(=O)N3CCCc4ccccc43)nn2)cc1	8.4	i	-2.4	i	4.3	1.6	/	/
CCCOC(=O)c1ccc(O)c(OC)c1	-1.1	i	24.8	i	-0.5	-12.5	/	/
Cc1ccc(-c2c[n+](Cc3ccc(Cl)c(Cl)c3)c3n2CCC3)cc1	3.5	i	-4.4	7.02*	-17.4	-6.9	52.2*	-30.4*
Cc1ccn2c(c1)nc(=O)c1cc(S(=O)(=O)N3CCCCC3)ccc12	-2.0	i	11.0	i	12.4	16.2	31.8*	-26.8*
Cc1noc(NC(=O)c2ccccc2)c1C#N	-8.3	i	7.1	i	-25.6	11.2	/	/
CCOC(=O)N1CCC(N2Cc3cccc(C(=O)NCC4CCN(CC(C)C)C4)c3C2=O)CC1 (configuration not stated)	/	i	12.6	6.28*	/	/	52.5*	-33.7*
COc1ccc(C)cc1NC(=O)C(Sc1nnnn1C)c1ccccc1 (configuration not stated)	-1.7	i	5.8	i	18.0	-1.9	/	/
COc1ccc2c(=O)cc(-c3cccnc3)oc2c1OC	1.6	i	19.9	7.64*	2.4	12.4	79.4*	-72.3*
CS(=O)(=O)N(Cc1ccc(Cl)cc1)c1ccc(C(=O)NCCC2=CCCCC2)cc1	16.8	i	7.1	i	28.1	3.7	/	/
COc1ccc(S(=O)(=O)N2c3ccccc3OCC2C)cc1 (configuration not stated)	-14.8	i	-4.9	7.1*	5.0	-14.6	32.3*	i
CN(C)CCNc1ncnc2ccccc12	-8.2	i	1.0	i	1.7	0.6	18.3*	-52.5*
SMILES	HSF1 inhib	CHT inh	PHOSPHO1 inh	CHT PAM	Hep lipid drop	HSF-1 act	CHT act confirm	HEK293 MP dye
O=C(NC1CCCC1)C(c1ccsc1)N(Cc1ccco1)C(=O)Cc1cccs1 (configuration not stated)	14.0	i	-7.5	7.44*	/	34.7	32.7*	i
CCc1ccc(C(=O)COC(=O)[C@@H](NC(N)=O)[C@@H](C)CC)cc1	4.7	i	15.3	i	1.5	-7.6	/	/
COc1ccc(-c2[nH]ncc2/C=N\NC(=O)c2ccc(C(C)(C)C)cc2)cc1OC	3.7	i	18.3	i	20.9	34.3	/	/
c1cc2c3c(cccc3c1)C(N1CCOCC1)=N2	-4.5	i	20.0	8.55*	23.3	7.6	56.2*	-67.7*
Cc1ccc2ccc3ccc(C)nc3c2n1	0.8	i	4.7	10.5*	-6.6	-14.1	67.4*	-75.1*
Cc1cc(C)c2c(n1)nn1c(NCCOCCO)cc(C)nc21	-10.6	i	10.1	8.53*	0.3	-6.1	74.9*	-62.5*
Cc1ccc(C)c(OCC(=O)Nc2ccc(S(=O)(=O)Nc3onc(C)c3C)cc2)c1	-6.0	i	6.4	i	3.0	1.2	/	/
C/C(CCC(C)C)=N\Nc1cc(C)c2ccccc2n1	-5.9	i	21.0	7.43*	-3.4	3.9	52.1*	i
O=C(NC1CCC(c2ccccc2)CC1)c1cccnc1 (configuration not stated)	-3.6	i	49.8	i	7.9	9.8	/	/
O=C(Nc1nnc(C2CC2)s1)C1Cc2ccccc2CN1S(=O)(=O)c1cccs1 (configuration not stated)	20.0	i	4.7	i	/	36.8	/	/
COc1ccccc1N1CCN(C(=O)CCc2ccccc2)CC1	-3.4	i	-25.6	i	-17.1	6.0	/	/
Cc1cc(=O)oc2c(C)c(OCC(=O)NCCCn3ccnc3)ccc12	-4.1	i	26.6	i	3.2	-6.8	58.2*	-51.5*
Cc1cc(C)c(C#N)c(SC(C(=O)NC(C)(C)C)c2ccccc2)n1 (configuration not stated)	4.9	i	38.6	i	1.2	16.0	/	/
Cc1cc(OC(C)C(=O)NCCCn2ccnc2)c2c(C)cc(=O)oc2c1 (configuration not stated)	-0.2	i	26.6	i	-11.2	3.8	44.7*	-39*
COc1ccc2[nH]c(C)c(C(=O)CN3CCN(C/C=C/c4ccccc4)CC3)c2c1	-3.7	i	23.5	i	/	2.4	/	/
Cc1[nH]c2ccccc2c1C(=O)/C=C\c1ccccc1Cl	42.7	i	4.1	i	-6.3	46.0	/	/
